Experimental data from different studies.
Each line is one published result; the experiments were not run side by side.
CDK4 with cyclin D3: Cyclin-dependent kinase 4, with cyclin D3 (CDK4, Homo sapiens, UniProt P11802)
CDK4: Cyclin-dependent kinase 4 (CDK4, Homo sapiens, UniProt P11802)
CDK4 with cyclin D1: Cyclin-dependent kinase 4, with cyclin D1 (CDK4, Homo sapiens, UniProt P11802)

Compound	target	read-out	method	concentration	remaining binding
O=C(NCCCN1CCOCC1)c1ccc(Nc2nccc(-c3cc4ccccc4s3)n2)cc1	CDK4 with cyclin D3	binding	competition with immobilised ligand	1 µM	72%
F[C@@H]1CCN(c2nccc(-c3cnn4ncccc34)n2)C1	CDK4 with cyclin D3	binding		1 µM	92%
O=C(c1ccc(Nc2ncc(Cl)c(-c3ccc(Cl)s3)n2)cc1)N1CCC(N2CCCC2)CC1	CDK4	binding	competition with immobilised ligand	1 µM	1.3%
CCN1CCN(Cc2ccc(C(=O)Nc3ccc(C)c(Oc4ccc5c(c4)CC(=O)N5)c3)cc2C(F)(F)F)CC1	CDK4 with cyclin D3	binding	competition with immobilised ligand	1 µM	100%
O=S(=O)(NC1CCC(c2cc(F)ccc2F)(S(=O)(=O)c2ccc(Cl)cc2)CC1)C(F)(F)F (stereo not drawn)	CDK4 with cyclin D3	cell-free assay	competition with immobilised ligand	1 µM	91%
O=C(Nc1c[nH]nc1C(=O)NC1CCNCC1)c1cc(F)cc(F)c1	CDK4 with cyclin D1	binding	competition with immobilised ligand	1 µM	66%
O=C(c1ccc(Nc2nccc(-c3cc4ccccc4s3)n2)cc1)N1CCC(N2CCCC2)CC1	CDK4 with cyclin D3	binding	competition with immobilised ligand	1 µM	18%
O=C1CCc2cc(Nc3cc(OC4CCOCC4)c([N+](=O)[O-])cc3Cl)ccc2N1	CDK4	cell-free assay	competition with immobilised ligand	1 µM	81%
c1cncc(-c2cccc(Nc3nccc(NC4CCCCC4)n3)c2)c1	CDK4 with cyclin D3	binding	competition with immobilised ligand	10 µM	86%
CN(C)c1nccc(-c2cnn3ncccc23)n1	CDK4 with cyclin D3	binding		1 µM	100%
FC(F)(F)Oc1cccc(-c2cnc3ccc(-c4ccncc4)nn23)c1	CDK4	cell-free assay	competition with immobilised ligand	5 µM	81%
C=CC(=O)N1CCC(C(=O)NCC(=O)N2CCN(c3nc(-c4cnc(N)nc4C(F)F)nc(N4CCOCC4)n3)CC2)CC1	CDK4 with cyclin D1	binding	competition with immobilised ligand	1 µM	83%
CC(C)CC(=O)N1CCc2nc(-c3ccc(Br)cc3)nc(N(C)Cc3ccccc3)c2C1	CDK4 with cyclin D3	cell-free assay	competition with immobilised ligand	0.1 µM	100%
N[C@@H]1CCN(c2nccc(-c3cnn4ncccc34)n2)C1	CDK4 with cyclin D1	binding		1 µM	100%
CCCCN(CCCC)C(=O)CN1C[C@@H](c2cc(OC)c3c(c2)OCO3)[C@H](C(=O)O)[C@H]1CC(C)(C)CCC	CDK4	cell-free assay	competition with immobilised ligand	1 µM	100%
COc1cnc(Nc2cccc(S(N)(=O)=O)c2)nc1N1CCN(c2ccccc2)C(=O)C1	CDK4 with cyclin D1	binding	competition with immobilised ligand	1 µM	100%
CN(C)c1ncc(F)c(-c2cnn3ncccc23)n1	CDK4	binding		1 µM	100%

Compound	target	read-out	method	concentration	remaining binding
CNC(=O)c1ccc(Nc2ncc(C(F)(F)F)c(NCc3nccnc3N(C)S(C)(=O)=O)n2)cc1	CDK4	cell-free assay	competition with immobilised ligand	0.1 µM	100%
O=C(NCC1CCOCC1)c1n[nH]cc1NC(=O)c1c(F)cccc1F	CDK4 with cyclin D3	binding	competition with immobilised ligand	1 µM	20%
C[C@@H](c1ccc(-n2cnc3c(N)ncnc32)cc1)N1CCc2nn(C)c(Cc3ccccc3)c2C1=O	CDK4	binding	competition with immobilised ligand	0.1 µM	85%
CN(c1nccc(-c2cnn3ncccc23)n1)C1CC1	CDK4	binding		1 µM	100%
CNC(=O)[C@@H]1CC[C@@H](n2c(-c3ccc4cnccc4c3)nc3ccc(C(=O)NCc4cccc(C(N)=O)c4)cc32)C1	CDK4	binding	competition with immobilised ligand	1 µM	100%
Cc1nccc(COC(=O)N2C[C@@H]3[C@@H](CNC(=O)c4ccc5[nH]nnc5c4)[C@@H]3C2)n1	CDK4 with cyclin D3	cell-free assay	competition with immobilised ligand	1 µM	78%
COc1cnc(Nc2cccc(S(N)(=O)=O)c2)nc1N1CCN(c2ccccc2)CC1	CDK4	binding	competition with immobilised ligand	1 µM	76%
O=C(NCCCN1CCOCC1)c1ccc(Nc2ncc(Cl)c(-c3ccc(Cl)s3)n2)cc1	CDK4	binding	competition with immobilised ligand	1 µM	50%
N#CC1(c2ccccn2)CCN(Cc2cc(C(=O)N3CCCC3)c(=O)n3ccccc23)CC1	CDK4 with cyclin D1	cell-free assay	competition with immobilised ligand	1 µM	100%
Nc1ncc2c(n1)-c1c([nH]c3ccc(C#CC4CC4)cc13)CCCC2	CDK4 with cyclin D1	binding	competition with immobilised ligand	1 µM	93%
Cc1cnc(Nc2ccc(C(=O)N3CCC(N4CCCC4)CC3)cc2)nc1-c1cc2ccccc2s1	CDK4 with cyclin D1	binding	competition with immobilised ligand	1 µM	1.7%
COc1ncc2cc3ccccc3nc2c1C#N	CDK4 with cyclin D3	cell-free assay	competition with immobilised ligand	5 µM	100%
c1cnn2ncc(-c3ccnc(N4CCC45COC5)n3)c2c1	CDK4	binding		1 µM	78%
O=C(c1ccc(Nc2ncc(Cl)c(-c3cc4ccccc4s3)n2)cc1)N1CCC(N2CCCC2)CC1	CDK4 with cyclin D3	binding	competition with immobilised ligand	1 µM	0.8%
CNCc1ccccc1-c1csc([C@H](C)Nc2nc(C)nc3cc(OC)c(OC)cc23)c1	CDK4 with cyclin D3	cell-free assay	competition with immobilised ligand	1 µM	96%
C[C@H]1CCN(c2nccc(-c3cnn4ncccc34)n2)C1	CDK4	binding		1 µM	95%
